Results reported in ChEMBL document CHEMBL1124462, “Synthesis, DNA binding, and biological evaluation of synthetic precursors and novel analogues of netropsin” (J Med Chem, 1989).
Values after ≈ are worked out from the molar mass of the structure shown.

What was measured:
HeLa [1] = assay: Minimum inhibitory concentration required to reduce Coxsackie virus B4 induced cytopathogenicity by 50% in HeLa cells; assay type: functional; conditions: Homo sapiens
Method in brief: (§1)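 Cell cultures (PRK, HeLa or Vero B) are infected at 100 × CCID50. Cytopathogenicity is recorded once it reaches completion in the untreated virus-infected controls. The minimum inhibitory concentration is given in μg/mL.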

Vero [2] = assay: Minimum inhibitory concentration required to reduce Coxsackie virus B4 induced cytopathogenicity by 50% in african green monkey (VeroB) cells; assay type: functional, Coxsackievirus B4; conditions: Chlorocebus sabaeus; method in brief: as §1
[3] = system: Vesicular stomatitis virus; assay: (§2) Minimum inhibitory concentration required to reduce vesicular stomatitis virus induced cytopathogenicity by 50% in primary rabbit kidney cells (PRK); assay type: functional
HeLa [4] = assay: Minimum cytotoxic concentration required to cause a microscopically detectable alteration of normal cell morphology and show antiviral activity in HeLa cells; assay type: functional; conditions: Homo sapiens
Method in brief: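 HeLa cell cultures exposed to compound for the same duration as the antiviral assay, then examined microscopically. The minimum cytotoxic concentration is the lowest level causing detectable alteration of normal cell morphology. Values are in μg/mL.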

Nucleic Acid [5] = assay: Association constant against the polynucleotide poly (dA-dT).; assay type: nucleic-acid assay
Method in brief: (§3)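 Competition with ethidium bromide binding at 25 °C in 0.01 M cacodylate buffer, pH 7.0, with 1.26 μM ethidium bromide and 1 μM polynucleotide. Bound ethidium is estimated from its fluorescence increase (V = 34 for poly(dA-dT), 25 for poly(dG-dC)). IC50 for 50% ethidium displacement comes from a fitted competition sigmoid. Kapp is calculated from IC50 assuming a binding size of four base pairs.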

[6] = Dose required to inhibit Human T-Lymphoblast (Molt/4F) cell proliferation by 50%; assay type: functional; conditions: read-out: CD50 (the source's name)
[7] = system: Mammalian orthoreovirus 1; assay: Minimum inhibitory concentration required to reduce reovirus-1 induced cytopathogenicity by 50% in african green monkey (VeroB)cells; assay type: functional; method in brief: as §1
Vero [8] = assay: Minimum cytotoxic concentration required to cause a microscopically detectable alteration of normal cell morphology and show antiviral activity in african green monkey (Vero B) cells; assay type: functional; conditions: Chlorocebus sabaeus
Semliki Forest virus = assay: Minimum inhibitory concentration required to reduce semliki forest virus induced cytopathogenicity by 50% in african green monkey (VeroB) cells; assay type: functional; method in brief: as §1
Vero [9] = assay: (§4) Minimum inhibitory concentration required to reduce Sindbis virus induced cytopathogenicity by 50% in african green monkey (VeroB) cells; assay type: ADME, cell-based; conditions: Chlorocebus sabaeus, read-out: MIC; method in brief: as §1
[10] = Minimum inhibitory concentration required to reduce herpes simplex virus-1 (KOS) induced cytopathogenicity by 50% in primary rabbit kidney cells (PRK); assay type: functional; conditions: Oryctolagus cuniculus; method in brief: as §1
Oryctolagus cuniculus = organism: Oryctolagus cuniculus; assay: Minimum cytotoxic concentration required to cause a microscopically detectable alteration of normal cell morphology and show antiviral activity in primary rabbit kidney (PRK) cells; assay type: functional
Vero [11] = assay: Minimum inhibitory concentration required to reduce parainfluenza virus-3 induced cytopathogenicity by 50% in african green monkey (VeroB) cells; assay type: functional, Human respirovirus 3; conditions: Chlorocebus sabaeus; method in brief: as §1
Raji = assay: Dose required to inhibit Human B-Lymphoblast (Raji) cell proliferation by 50%; assay type: functional; conditions: read-out: CD50 (the source's name)
L1210 = assay: Dose required to inhibit Murine leukemia (L1210) cell proliferation by 50%; assay type: functional; conditions: Mus musculus, read-out: CD50 (the source's name)
Nucleic Acid [12] = assay: Association constant against polynucleotide poly (dG-dC); assay type: nucleic-acid assay; method in brief: as §3
[13] = Minimum inhibitory concentration required to reduce herpes simplex virus-2 (G) induced cytopathogenicity by 50% in primary rabbit kidney cells (PRK); assay type: functional; conditions: Oryctolagus cuniculus; method in brief: as §1
[14] = as §2; assay type: functional; conditions: Oryctolagus cuniculus
HeLa [15] = assay: Minimum inhibitory concentration required to reduce vesicular stomatitis virus induced cytopathogenicity by 50% in HeLa cells; assay type: functional; conditions: Homo sapiens
[16] = Minimum inhibitory concentration required to reduce herpes simplex virus-2 (G)induced cytopathogenicity by 50% in primary rabbit kidney cells (PRK); assay type: functional; conditions: Oryctolagus cuniculus
Sindbis virus = assay: as §4; assay type: functional; method in brief: as §1
[17] = Minimum inhibitory concentration required to reduce herpes simplex virus-1 (KOS)induced cytopathogenicity by 50% in primary rabbit kidney cells (PRK); assay type: functional; conditions: Oryctolagus cuniculus
HeLa [18] = assay: Minimum inhibitory concentration required to reduce polio virus -1 induced cytopathogenicity by 50% in HeLa cells; assay type: functional; conditions: Homo sapiens
Human alphaherpesvirus 2 = assay: Minimum inhibitory concentration required to reduce herpes simplex virus-2(G) induced cytopathogenicity by 50% in primary rabbit kidney cells (PRK); assay type: functional; method in brief: as §1
Human alphaherpesvirus 1 = assay: Minimum inhibitory concentration required to reduce herpes simplex virus-1 (KOS) induced cytopathogenicity by 50% in primary rabbit kidney cells(PRK); assay type: functional; method in brief: as §1
Nucleic Acid [19] = assay: Ratio of association constant of poly (dA-dT) and poly (dG-dC); assay type: nucleic-acid assay
Method in brief: (§5)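 Kapp for poly(dA-dT) and for poly(dG-dC) is each determined by ethidium bromide competition in 0.01 M cacodylate, pH 7.0, 25 °C, with 1.26 μM ethidium and 1 μM polynucleotide. IC50 comes from a fitted competition sigmoid and is converted to Kapp assuming a four-base-pair binding size. The ratio is taken between the two polynucleotides.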

FM3A = assay: In vitro inhibition of FM3A (murine mammary carcinoma) cell proliferation.; assay type: functional; conditions: Mus musculus, read-out: CD50 (the source's name)
Nucleic Acid [20] = assay: Association constant against the polynucleotide poly(dA-dT); assay type: nucleic-acid assay; method in brief: as §3
Nucleic Acid [21] = assay: Ratio of association constant of poly(dA-dT) and poly(dG-dC); assay type: nucleic-acid assay; method in brief: as §5

Structure (SMILES): Cn1c(C(=O)NCCC#N)ccc1[N+](=O)[O-]
- MIC (HeLa [1]): > 200 mg/L
- MIC (Vero [2]): > 200 mg/L
- MIC [3]: 300 mg/L (≈ 1350 µM)
- MCC (HeLa [4]): 400 µg/mL
- K app (Nucleic Acid [5]): < 100 M⁻¹
- CC50 [6]: > 50 mg/L
- MIC [7]: > 100 mg/L
- MCC (Vero [8]): > 400 µg/mL
- MIC (Semliki Forest virus): > 100 mg/L
- IC50 (Vero [9]): > 100 mg/L
- MIC [10]: > 200 mg/L
- MCC (Oryctolagus cuniculus): 400 µg/mL
- MIC (Vero [11]): > 100 mg/L
- CC50 (Raji): > 50 mg/L
- CC50 (L1210): > 50 mg/L
- K app (Nucleic Acid [12]): < 100 M⁻¹
- MIC [13]: > 200 mg/L

Structure (SMILES): Nc1nccc2c1ncn2[C@@H]1C[C@H](CO)[C@@H](O)[C@H]1O [3-DEAZAARISTEROMYCIN A]
- MIC (HeLa [1]): > 400 mg/L
- MIC (Vero [2]): 70 mg/L (≈ 265 µM)
- MIC [14]: 2 mg/L (≈ 7.57 µM)
- MCC (HeLa [4]): > 400 µg/mL
- MIC (HeLa [15]): 2 mg/L (≈ 7.57 µM)
- MIC [7]: 0.2 mg/L (≈ 0.757 µM)
- MCC (Vero [8]): > 400 µg/mL
- MIC (Semliki Forest virus): > 400 mg/L
- MCC (Oryctolagus cuniculus): >400 µg/mL
- MIC (Vero [11]): 0.4 mg/L (≈ 1.51 µM)
- MIC [16]: > 400 mg/L
- MIC (Sindbis virus): > 400 mg/L
- MIC [17]: > 400 mg/L

Structure (SMILES): Nc1ncnc2c1ccn2[C@@H]1O[C@H](CO)[C@@H](O)[C@H]1O [TUBERCIDIN]
- MIC (HeLa [1]): 0.07 mg/L (≈ 0.263 µM)
- MIC (Vero [2]): 0.07 mg/L (≈ 0.263 µM)
- MIC (HeLa [18]): 0.07 mg/L (≈ 0.263 µM)
- MIC [14]: 0.2 mg/L (≈ 0.751 µM)
- MCC (HeLa [4]): > 0.4 µg/mL
- MIC (HeLa [15]): 0.07 mg/L (≈ 0.263 µM)
- MIC [7]: 0.07 mg/L (≈ 0.263 µM)
- MCC (Vero [8]): > 0.4 µg/mL
- MIC (Semliki Forest virus): > 0.4 mg/L
- MCC (Oryctolagus cuniculus): >0.4 µg/mL
- MIC (Vero [11]): 0.07 mg/L (≈ 0.263 µM)
- MIC [16]: > 0.1 mg/L
- MIC (Sindbis virus): 0.1 mg/L (≈ 0.376 µM)
- MIC [17]: > 0.1 mg/L

Structure (SMILES): CC(NC(=O)c1cc(NC(=O)c2cc([N+](=O)[O-])cn2C)cn1C)C(=O)OC(C)(C)C (centres undefined)
- MIC (HeLa [1]): > 100 mg/L
- MIC (Vero [2]): 20 mg/L (≈ 47.7 µM)
- MIC (HeLa [18]): > 40 mg/L
- MIC [3]: > 40 mg/L
- MCC (HeLa [4]): > 100 µg/mL
- K app (Nucleic Acid [5]): 200 M⁻¹
- CC50 [6]: 26.6 mg/L (≈ 63.4 µM)
- MIC [7]: > 40 mg/L
- MCC (Vero [8]): > 100 µg/mL
- MIC (Semliki Forest virus): > 40 mg/L
- MIC (Human alphaherpesvirus 2): > 40 mg/L
- MCC (Oryctolagus cuniculus): >100 µg/mL
- MIC (Human alphaherpesvirus 1): > 40 mg/L
- Ratio (Nucleic Acid [19]): 0.5
- MIC (Vero [11]): 20 mg/L (≈ 47.7 µM)
- CC50 (FM3A): 27.7 mg/L (≈ 66 µM)
- CC50 (Raji): 33.8 mg/L (≈ 80.6 µM)
- MIC (Sindbis virus): > 40 mg/L
- CC50 (L1210): 37.8 mg/L (≈ 90.1 µM)
- K app (Nucleic Acid [12]): 400 M⁻¹

Structure (SMILES): Cn1cc(NC(=O)c2cc([N+](=O)[O-])cn2C)cc1C(=O)NCCC(=N)N
- MIC (HeLa [1]): > 400 mg/L
- MIC (Vero [2]): > 200 mg/L
- K app (Nucleic Acid [20]): 12000 M⁻¹
- MIC [3]: > 100 mg/L
- MCC (HeLa [4]): > 400 µg/mL
- CC50 [6]: > 100 mg/L
- MIC [7]: > 100 mg/L
- MCC (Vero [8]): 400 µg/mL
- MIC (Semliki Forest virus): 300 mg/L (≈ 830 µM)
- MIC (Human alphaherpesvirus 2): > 200 mg/L
- MCC (Oryctolagus cuniculus): 400 µg/mL
- MIC (Human alphaherpesvirus 1): > 200 mg/L
- MIC (Vero [11]): > 200 mg/L
- CC50 (Raji): > 100 mg/L
- MIC (Sindbis virus): > 300 mg/L
- CC50 (L1210): > 100 mg/L
- K app (Nucleic Acid [12]): < 100 M⁻¹
- Ratio (Nucleic Acid [21]): > 120

Structure (SMILES): Cn1cc([N+](=O)[O-])cc1C(=O)NCCC#N
- MIC (HeLa [1]): 150 mg/L (≈ 675 µM)
- MIC (Vero [2]): > 100 mg/L
- MIC (HeLa [18]): > 400 mg/L
- MIC [3]: > 400 mg/L
- MCC (HeLa [4]): > 400 µg/mL
- K app (Nucleic Acid [5]): < 100 M⁻¹
- MIC (HeLa [15]): > 400 mg/L
- CC50 [6]: > 50 mg/L
- MIC [7]: > 200 mg/L
- MCC (Vero [8]): > 400 µg/mL
- MIC (Semliki Forest virus): > 100 mg/L
- MIC (Human alphaherpesvirus 2): > 200 mg/L
- MCC (Oryctolagus cuniculus): >400 µg/mL
- MIC (Human alphaherpesvirus 1): > 400 mg/L
- MIC (Vero [11]): > 400 mg/L
- CC50 (Raji): > 50 mg/L
- MIC (Sindbis virus): > 100 mg/L
- CC50 (L1210): > 50 mg/L
- K app (Nucleic Acid [12]): < 100 M⁻¹

Structure (SMILES): Nc1ncnc2c1ncn2C[C@H](O)CO [(S)-DHPA]
- MIC (HeLa [1]): > 400 mg/L
- MIC (Vero [2]): 200 mg/L (≈ 956 µM)
- MIC [3]: 70 mg/L (≈ 335 µM)
- MCC (HeLa [4]): > 400 µg/mL
- MIC (HeLa [15]): 20 mg/L (≈ 95.6 µM)
- MIC [7]: 20 mg/L (≈ 95.6 µM)
- MCC (Vero [8]): > 400 µg/mL
- MIC (Semliki Forest virus): > 400 mg/L
- MIC (Human alphaherpesvirus 2): > 400 mg/L
- MCC (Oryctolagus cuniculus): >400 µg/mL
- MIC (Human alphaherpesvirus 1): > 400 mg/L
- MIC (Vero [11]): 7 mg/L (≈ 33.5 µM)
- MIC (Sindbis virus): > 400 mg/L
